High-throughput results from PubChem BioAssay.
TRPC4 agonist: activators of mouse TRPC4 channel, primary screen, Fluo4 calcium, HEK293 TRPC4beta/mu-opioid cells | hit rate 0.49% among 310,000 | Fluo4 calcium fluorescence; hits give high values | B-score at 10 µM | Short transient receptor potential channel 4 (Mus musculus), Q9QUQ5 | AID 2237, 2010;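 active means B-score above 5 SD of library B-scores, and initial fluorescence ratio not above library mean plus 5 SD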;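 further: positive B-score marks a calcium rise read as TRPC4 activation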
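Material: TRPC4beta and mu-opioid receptor HEK293 stable cells | Incubation: 45 min room-temperature Fluo4 loading, 110 s read | Detection: Kinetic Fluo4 calcium fluorescence | Measure: Integrated baseline-normalised fluorescence ratio, converted to per-well B score | Benchmarks: Low control buffer alone, high control maximal DAMGO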
TRPC6 act: mouse TRPC6 channel activators, primary screen, cell-based, HEK293, membrane potential dye; HEK293-TRPC6 membrane potential dye fluorescence; hits give high values; Short transient receptor potential channel 6 (Mus musculus), Q61143; B-score at 10 µM; hit rate 0.13% among 310,000;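 active means B-score of the integrated fluorescence ratio above library mean plus 3 SD, and starting fluorescence ratio within library mean plus 5 SD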;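 further: higher score means more depolarization so channel activation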
TRPC4 PAM: positive allosteric modulators of TRPC4, primary screen, cell-based, mouse TRPC4beta, HEK293 mu-opioid, Fluo-4 calcium; DAMGO EC20, Fluo-4 Ca2+ flux; hits give high values; hit rate 0.42% among 310,000; B-score at 10 µM;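 active means B-score of calcium response area above 5 SD of library B-scores, with initial fluorescence ratio within 5 SD of library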;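 further: B-score of integrated fluorescence ratio over time as area under calcium response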
TRPC4 inh: inhibitors of mouse TRPC4 channel, primary screen, Fluo4 calcium, HEK293 TRPC4beta/mu-opioid cells; Short transient receptor potential channel 4 (Mus musculus), Q9QUQ5; DAMGO-evoked Fluo4 calcium flux; hits give low values; B-score at 10 µM; hit rate 0.39% among 300,000; AID 2247, 2010;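 active means B-score over 3 SD under the library average, no early fluorescence shift, positive overall ratio signal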
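material = TRPC4beta/mu-opioid receptor HEK293 cell line | probe or stimulus = sequential submaximal and maximal DAMGO stimulation | compound dosing = one concentration per compound | measured by = Fluo4 Ca2+ flux fluorescence | evaluation = integrated fluorescence ratio relative to baseline, converted to per-well B score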
TRPC6 inh: mouse TRPC6 channel inhibitors, primary screen, cell-based, HEK293, membrane potential dye; ACh-evoked depolarization; hits give low values; AID 2553, 2010; hit rate 1.1% among 310,000; B-score at 10 µM;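 active means B-score under library mean minus 3 SD, initial fluorescence not abnormally high, positive integrated signal ratio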;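 further: B-score derived from integrated fluorescence ratio over the kinetic read; more negative B-score means stronger inhibition of depolarization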
Active calls of the source: *; i = inactive. An excerpt weighted towards active compounds, which were near 2.3% of everything screened.

SMILES	TRPC4 agonist	TRPC6 act	TRPC4 PAM	TRPC4 inh	TRPC6 inh
CCN(CC)P(=O)(/C=C(\Cl)c1ccccc1)/C=C(\Cl)c1ccccc1	i	i	17*	i	i
O=c1[nH]c(=O)n(Cc2ccc(F)cc2)c(O)c1C=NCCCO	57*	i	i	-5*	i
C[N+]1(CCC(C(N)=O)(c2ccccc2)c2ccccc2)CCCCC1	i	i	i	i	-9.67*
CC1=C2[C@@H]3OC(=O)[C@H](C)C3CC[C@@]2(C)C=CC1=O (stereo partly specified)	i	i	i	i	i
COc1ccccc1CN1CCN(C(=O)COc2ccc3ccccc3c2)CC1	i	i	i	i	i
CC(N)Cc1c[nH]c2c1ccc1ccccc12 (stereo unspecified)	92*	i	i	i	i
COCCN1Cc2cc(=O)n3c([nH]c4ccccc43)c2C1=N	i	i	i	i	i
O=C(Nc1ccccc1F)OC1CN2CCC1CC2 (stereo unspecified)	i	i	i	i	i
Nc1ncn[nH]1	i	i	i	i	i
Cc1c(Br)c(=O)oc2cc(OCC(=O)N3C[C@H]4C[C@@H](C3)c3cccc(=O)n3C4)ccc12	i	i	i	i	i
O=C(c1ccc(Cl)cc1)C1CCCN(Cc2ccc3ncccc3c2)C1 (stereo unspecified)	80*	i	i	i	i
COc1ccc(CNCCc2cccc(F)c2)c2ccccc12	57*	i	i	i	i
Clc1ccc2c(c1)C(c1ccccc1Cl)=NCc1nnc(N3CCN(CCOc4ccccc4)CC3)n1-2	i	i	29*	i	i
Cc1ccc(C)c(NC(=S)NCCc2cnc[nH]2)c1	142*	i	i	i	i
CC1(C)C2([N+](=O)[O-])CN3CN(C2)CC1([N+](=O)[O-])C3	i	i	i	i	i
CCCCCOc1ccc(C)cc1CN(CCCl)CCCl	i	i	i	i	i
COc1cccc(CN2CCNCC2)c1OC	i	i	i	i	i
CC[C@@H]1C=CC=CC[C@H](C)[C@@H](O)[C@@H](C)C(=O)[C@H](C)[C@@H](O)[C@H](C)C(=O)[C@H](C)[C@@H](O)[C@H](C)C=CC(=O)O[C@H]2[C@@H](C)[C@@H](CC1)O[C@@]1(CC[C@@H](C)[C@@H](C[C@H](C)O)O1)[C@@H]2C	i	i	i	i	i
COc1ccc(CNC(=O)/C=C/c2ccc3[nH]cc(CCN(C)C)c3c2)cc1	45*	i	i	i	i
O=C(c1ccc2c3c(cccc13)CC2)C1CCCN(CC2CC2)C1 (stereo unspecified)	158*	i	i	i	i
COc1ccc(O)c(CN2CCCC(C(=O)c3sccc3C)C2)c1 (stereo unspecified)	i	i	i	-7*	i
Cc1ccc(CN2C3CCCC2CC(NC(=S)NCc2ccccc2)C3)cc1 (stereo unspecified)	i	i	i	-8*	i
COc1ccc(CNCCc2ccc(Cl)cc2)c(OC)c1OC	62*	i	i	i	i
CCc1n[nH]c(CCN)n1	155*	i	i	i	i
CC1=CC(=C2C(=O)NC(=S)NC2=O)C=C(C(F)(F)F)N1CCc1ccccc1	i	i	i	i	i
CCC1CCCCN1CC(=O)c1ccc(OC(F)F)cc1 (stereo unspecified)	i	i	i	i	i
CCCCn1c(NC(=O)c2ccc(Br)o2)c(C(=O)OCC)c2nc3ccccc3nc21	i	15.5*	i	i	i
COc1ccc(CC2c3cc(OC)c(OC)cc3CCN2C)cc1O (stereo unspecified)	i	i	i	i	i
O=c1[nH]c(=O)n(Cc2ccc(F)cc2)c(O)c1C=NCCCn1ccnc1	i	i	i	i	i
